This note sets out measurements from ChEMBL document CHEMBL4715835, “Lipidic synthetic alkaloids as SK3 channel modulators. Synthesis and biological evaluation of 2-substituted tetrahydropyridine derivatives with potential anti-metastatic activity” (Eur J Med Chem, 2020).

Data set [1] can be described thus: Toxicity in human HCT-116 cells assessed as reduction in cell number after 48 hrs by Hoechst 33342 staining based assay. The method, boiled down:
(§1)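 4000 cells per well. Cells exposed 24 h after seeding to 6 concentrations ([…]) for 48 h. They were then fixed in cold 90% ethanol/5% acetic acid for 20 min and nuclei stained with Hoechst 33342. Plates imaged on a high-content reader. IC₅₀ calculated; normal diploid skin fibroblasts served as control cells.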

The nature of data set [2]: Toxicity in human MCF7 cells assessed as reduction in cell number after 48 hrs by Hoechst 33342 staining based assay. The method, boiled down:
as §1

A short description of data set [3]: Toxicity in human skin fibroblasts assessed as reduction in cell number after 48 hrs by Hoechst 33342 staining based assay. It is filed as tissue-based, Fibroblast. The method, boiled down:
as §1

Data set [4] relates to MDA-MB-435. The data set can be described thus: Toxicity in human MDA-MB-435 cells assessed as mortality at 1 uM measured after 24 hrs by MTT assay relative to control. The settings on record: mda-mb-435, 24 h. The format is cell-based. The method, boiled down: (§2)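 MTT viability assay: about 4 × 10⁴ MDA-MB-435s cells seeded in triplicate with the molecules (tested series 100 nM, 300 nM, 1 µM, 3 µM, 10 µM) and kept 24 h at 37 °C. Medium was then removed and cells incubated 45 min at 37 °C with tetrazolium salt, which viable cells reduce to formazan. Results given as % mortality.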
A general note: Tetrazolium assays rely on reduction of a dye to a coloured formazan, in cell work by metabolically active cells.

Data set [5] is described as follows: Toxicity in human NCI-H727 cells assessed as reduction in cell number after 48 hrs by Hoechst 33342 staining based assay. The method, boiled down:
as §1

The test system of data set [6] is MDA-MB-435. Put plainly: Toxicity in human MDA-MB-435 cells assessed as mortality at 10 uM measured after 24 hrs by MTT assay relative to control. The format is cell-based. The settings on record: mda-mb-435, 24 h. The method, boiled down: as §2
Data set [7] can be described thus: Toxicity in human Caco-2 cells assessed as reduction in cell number after 48 hrs by Hoechst 33342 staining based assay. The method, boiled down: as §1
The nature of data set [8]: Toxicity in human MDA-MB-231 cells assessed as reduction in cell number after 48 hrs by Hoechst 33342 staining based assay. The method, boiled down: as §1
Data set [9] can be described thus: Toxicity in human PC-3 cells assessed as reduction in cell number after 48 hrs by Hoechst 33342 staining based assay. The method, boiled down:
as §1

Data set [10] in a line: Toxicity in human Huh-7 cells assessed as reduction in cell number after 48 hrs by Hoechst 33342 staining based assay. The method, boiled down:
as §1

Data set [11] concerns MDA-MB-435. Put plainly: Toxicity in human MDA-MB-435 cells assessed as mortality at 3 uM measured after 24 hrs by MTT assay relative to control. It is filed as cell-based. The settings on record: mda-mb-435, 24 h. The method, boiled down: as §2

As to `CCCCCCCCCCCCCCCCC[C@H](C[C@@H]1C=CCCN1C)OC(C)=O`, the IC50 (in general, the concentration at which inhibition is half-maximal) at 48 h was 16 µM in data set [1]; 19 µM in data set [2]; 18 µM in [3]; more than 25 µM in [5]; 9 µM in [7]; 21 µM in [8]. The IC50 at 48 h in [9] is 15 µM; in [10], 22 µM. The mortality (in general, the share of the test organisms that died) in [4] worked out at 5%; in [6], 70%.

As to `COc1cccc2c1C(=O)c1c(O)c3c(c(O)c1C2=O)C[C@@](O)(C(=O)CO)C[C@@H]3O[C@H]1C[C@H](N)[C@H](O)[C@H](C)O1` [DOXORUBICIN], the IC50 at 48 h is 0.12 µM in data set [1]; 0.03 µM in data set [3]; 0.66 µM in [5]; 0.17 µM in [7]; 0.12 µM in [9].

On to `CCCCCCCCCCCCCCCCC[C@@H](O)C[C@@H]1C=CCCN1C`, for which the IC50 at 48 h is more than 25 µM in [1]; more than 25 µM in [2]; more than 25 µM in data set [3]; more than 25 µM in data set [5]; 21 µM in data set [7]; more than 25 µM in data set [8]. The IC50 at 48 h in [9] and in data set [10] was more than 25 µM throughout. For the same compound, the mortality in data set [4] is on record as 0%; in data set [6], 80%.

In the case of `CCCCCCCCCCCCCCCCCC(O)Cc1ccccn1` (stereo unspecified), the mortality in data set [4] and in [6] was 0% in each case.

On to `CCCCCCCCCCCCCCCCCCC[C@@H](O)C[C@@H]1C=CCCN1C`, for which the IC50 at 48 h in data set [1], in data set [2], in [3], in data set [5], in data set [7] and in data set [8] was more than 25 µM each time. Further, the IC50 at 48 h in data set [9] and in [10] was more than 25 µM throughout. For the same compound, the mortality in data set [4] was 20%; in [11] it was 30%.

Turning to `CCCCCCCCCCCCCCCCC[C@@H](C[C@@H]1C=CCCN1C)OC(C)=O`, the IC50 at 48 h in data set [1] is 24 µM; in data set [2], more than 25 µM; in data set [3], 24 µM; in data set [5] it was more than 25 µM; in data set [7], 9 µM; in data set [8] it was 22 µM. Also, the IC50 at 48 h was 26 µM in data set [9] and more than 25 µM in data set [10]. The mortality in data set [4] was determined as 0%; in data set [6] it was 20%.

With `CCCCCCCCCCCCCCCCCCCC(O)Cc1ccccn1` (stereo unspecified), the mortality in [4] and in data set [11] was 20% throughout.

Turning to `CCCCCCCC/C=C\CCCCCCCC(O)Cc1ccccn1` (stereo unspecified), the mortality came out at 20% in data set [4] and 25% in data set [11].

`CCCCCCCCCCCCCCCCCCCC(Cc1ccccn1)OC` (stereo unspecified): the mortality in data set [4] and in [11] was 20% each time.

With `CCCCCCCC/C=C\CCCCCCCC(Cc1ccccn1)OC` (stereo unspecified), the mortality in data set [4] turned out to be 20%; in [11] it was 25%.

`CCCCCCCCCCCCCCCCC[C@@H](O)C[C@@H]1CCCCN1C`: the mortality in data set [4] came to 0%; in data set [6], 35%.

In the case of `CCCCCCCCCCCCCCCCCCC[C@H](C[C@@H]1C=CCCN1C)OC(C)=O`, the IC50 at 48 h in data set [1] is more than 25 µM; in data set [2] it was more than 25 µM; in [3], more than 25 µM; in data set [5] it was more than 25 µM; in data set [7], 17 µM; in [8], more than 25 µM. Besides, the IC50 at 48 h in data set [9] and in data set [10] was more than 25 µM throughout. The mortality in data set [4] amounted to 0%; in data set [6] it was 20%.

`CCCCCCCCCCCCCCCCCC(Cc1ccccn1)OC` (stereo unspecified): the mortality in data set [4] and in data set [6] was 0% in each case.

For the compound `CCCCCCCCCCCCCCCCCC(Cc1cccc[n+]1C)OC.Cc1ccc(S(=O)(=O)[O-])cc1` (stereo unspecified), the mortality in data set [4] stood at 30%; in data set [6], 80%.
